Activity calls are given as the source filed them. No cut-off for these calls is given here.
Legend:
MDA-MB-231 [1] = assay: Induction of autophagy in human MDA-MB-231 cells assessed as downregulation of mTOR at ser2448 residue expression at 1.25 to 5 uM for 24 hrs by Western blot assay; type: functional, cell-based; conditions: dose 1.25-5 µM
How it was run: (§1)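 MDA-MB-231 cells treated with 1.25, 2.5 or 5 µM for 24 h. Lysates made in Hepes pH 7.4/Triton X-100 buffer with protease and phosphatase inhibitors, then run on SDS-PAGE, blotted to PVDF and detected by HRP/ECL. p-PI3K and p-mTOR Ser2448 bands normalised to β-actin.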

MDA-MB-231 [2] = assay: Induction of apoptosis in human MDA-MB-231 cells assessed as late apoptotic cells at 5 microM after 24 hrs by Annexin-V/PI staining based flow cytometry (Rvb= 2.46%); type: functional
MDA-MB-231 [3] = assay: Induction of apoptosis in human MDA-MB-231 cells assessed as necrotic cells at 1.25 microM after 24 hrs by Annexin-V/PI staining based flow cytometry (Rvb= 1.22%); type: functional
MDA-MB-231 [4] = assay: Induction of autophagy in human MDA-MB-231 cells assessed as downregulation of AKT expression at 1.25 to 5 uM for 24 hrs by Western blot assay; type: functional, cell-based; conditions: dose 1.25-5 µM
MDA-MB-231 [5] = assay: Induction of apoptosis in human MDA-MB-231 cells assessed as early apoptotic cells at 2.5 microM after 24 hrs by Annexin-V/PI staining based flow cytometry (Rvb= 3.14 %); type: functional
MDA-MB-231 [6] = assay: Induction of autophagy in human MDA-MB-231 cells assessed as increase of beclin 1 expression after 24 hrs by Western blot assay; type: functional, cell-based; conditions: dose 1.25-5 µM
MDA-MB-231 [7] = assay: Induction of apoptosis in human MDA-MB-231 cells assessed as necrotic cells at 2.5 microM after 24 hrs by Annexin-V/PI staining based flow cytometry (Rvb= 1.22%); type: functional
MDA-MB-231 [8] = assay: Induction of autophagy in human MDA-MB-231 cells assessed as degradation of SQSTM1/p62 after 24 hrs by Western blot assay; type: functional, cell-based; conditions: dose 1.25-5 µM
MDA-MB-231 [9] = assay: Induction of autophagy in human MDA-MB-231 cells assessed as increase of p-ULK1 expression after 24 hrs by Western blot assay; type: functional, cell-based; conditions: dose 1.25-5 µM
MDA-MB-231 [10] = assay: Induction of apoptosis in human MDA-MB-231 cells assessed as viable cells at 5 microM after 24 hrs by Annexin-V/PI staining based flow cytometry (Rvb= 93.17 %); type: functional; conditions: read-out: Activity
MDA-MB-231 [11] = assay: Induction of autophagy in human MDA-MB-231 cells assessed as aggregation of LC3 puncta after 24 hrs by immunofluorescence analysis; type: functional, cell-based
How it was run: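 MDA-MB-231 cells transfected with GFP/mRFP-LC3, then exposed to 2.5 µM for 24 h. LC3 puncta and autophagy ratio scored under a fluorescence microscope.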

MDA-MB-231 [12] = assay: Inhibition of ATAD2 in human MDA-MB-231 cells by measuring reduction in color intensity at 2.5 uM by immuno chemistry analysis; type: functional, cell-based
How it was run: (§2)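 MDA-MB-231 cells treated at 2.5 µM. Anti-ATAD2 or anti-p-cMyc primary (1:200 in PBS/1% BSA) applied overnight at 4 °C, then fluorescent secondary antibody 1 h at room temperature. Nuclei counterstained with DAPI, green signal imaged.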

MDA-MB-231 [13] = assay: Induction of apoptosis in human MDA-MB-231 cells assessed as reduction of Bcl-2 expression after 24 hrs by Western blot assay; type: functional, cell-based; conditions: dose 1.25-5 µM
How it was run: (§3)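 MDA-MB-231 cells (DMEM, 10% FBS, 5% CO2) exposed to 1.25, 2.5 or 5 μM for 24 h. Adherent and floating cells lysed in Hepes 50 mM pH 7.4/1% Triton X-100 buffer with phosphatase and protease inhibitors. Equal protein run on 10–15% SDS-PAGE, transferred to PVDF, detected by HRP/ECL. Bands normalised to β-actin, compared with DMSO control by unpaired t-test.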

MDA-MB-231 [14] = assay: Induction of apoptosis in human MDA-MB-231 cells assessed as late apoptotic cells at 2.5 microM after 24 hrs by Annexin-V/PI staining based flow cytometry (Rvb= 2.46%); type: functional
MDA-MB-231 [15] = assay: Induction of apoptosis in human MDA-MB-231 cells assessed as early apoptotic cells at 1.25 microM after 24 hrs by Annexin-V/PI staining based flow cytometry (Rvb= 3.14 %); type: functional
MDA-MB-231 [16] = assay: Inhibition of ATAD2 in human MDA-MB-231 cells by measuring c-myc protein level at 1.25 to 5 uM for 24 hrs by Western blot analysis; type: functional, cell-based; conditions: dose 1.25-5 µM
How it was run: (§4)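 MDA-MB-231 cells treated with 1.25, 2.5 and 5.0 µM for 24 h. Lysates separated on 10–15% SDS-PAGE and blotted to PVDF. c-Myc and p-cMyc detected with HRP/ECL, with β-actin as loading control.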

MDA-MB-231 [17] = assay: Induction of apoptosis in human MDA-MB-231 cells assessed as viable cells at 2.5 microM after 24 hrs by Annexin-V/PI staining based flow cytometry (Rvb= 93.17 %); type: functional; conditions: read-out: Activity
MDA-MB-231 [18] = assay: Induction of apoptosis in human MDA-MB-231 cells assessed as reduction of cleavage of caspase 8 after 24 hrs by Western blot assay; type: functional, cell-based; conditions: dose 1.25-5 µM; how it was run: as §3
MDA-MB-231 [19] = assay: Induction of apoptosis in human MDA-MB-231 cells assessed as necrotic cells at 5 microM after 24 hrs by Annexin-V/PI staining based flow cytometry (Rvb= 1.22%); type: functional
MDA-MB-231 [20] = assay: Inhibition of ATAD2 in human MDA-MB-231 cells assessed as downregulation of c-myc phosphorylation at 2.5 uM by immuno chemistry analysis; type: cell-based; how it was run: as §2
MDA-MB-231 [21] = assay: Induction of apoptosis in human MDA-MB-231 cells assessed as early apoptotic cells at 5 microM after 24 hrs by Annexin-V/PI staining based flow cytometry (Rvb= 3.14 %); type: functional
MDA-MB-231 [22] = assay: Induction of autophagy in human MDA-MB-231 cells assessed as downregulation of PI3K expression at 1.25 to 5 uM for 24 hrs by Western blot assay; type: functional, cell-based; conditions: dose 1.25-5 µM; how it was run: as §1
MDA-MB-231 [23] = assay: Induction of autophagy in human MDA-MB-231 cells assessed as increase of ULK1 expression after 24 hrs by Western blot assay; type: functional, cell-based; conditions: dose 1.25-5 µM
MDA-MB-231 [24] = assay: Induction of apoptosis in human MDA-MB-231 cells assessed as increase of Bax expression after 24 hrs by Western blot assay; type: functional, cell-based; conditions: dose 1.25-5 µM; how it was run: as §3
MDA-MB-231 [25] = assay: Induction of apoptosis in human MDA-MB-231 cells assessed as late apoptotic cells at 1.25 microM after 24 hrs by Annexin-V/PI staining based flow cytometry (Rvb= 2.46%); type: functional
MDA-MB-231 [26] = assay: Induction of autophagy in human MDA-MB-231 cells assessed as increase of LC3-II expression after 24 hrs by Western blot assay; type: functional, cell-based; conditions: dose 1.25-5 µM
MDA-MB-231 [27] = assay: Induction of apoptosis in human MDA-MB-231 cells assessed as reduction of cleavage of caspase 3 after 24 hrs by Western blot assay; type: functional, cell-based; conditions: dose 1.25-5 µM; how it was run: as §3
MDA-MB-231 [28] = assay: Inhibition of ATAD2 in human MDA-MB-231 cells by measuring c-myc phosphorylation at 1.25 to 5 uM for 24 hrs by Western blot analysis; type: functional, cell-based; conditions: dose 1.25-5 µM; how it was run: as §4
MDA-MB-231 [29] = assay: Induction of autophagy in human MDA-MB-231 cells assessed as downregulation of mTOR expression at 1.25 to 5 uM for 24 hrs by Western blot assay; type: functional, cell-based; conditions: dose 1.25-5 µM; how it was run: as §1
[30] = target: T1, ATPase family AAA domain-containing protein 2 (Homo sapiens, UniProt Q6PL18); assay: Inhibitory activity against ATAD2 (unknown origin) at bromodomain incubated for 180 min by Tr-FRET assay
T1 sequence (Q6PL18 whole entry): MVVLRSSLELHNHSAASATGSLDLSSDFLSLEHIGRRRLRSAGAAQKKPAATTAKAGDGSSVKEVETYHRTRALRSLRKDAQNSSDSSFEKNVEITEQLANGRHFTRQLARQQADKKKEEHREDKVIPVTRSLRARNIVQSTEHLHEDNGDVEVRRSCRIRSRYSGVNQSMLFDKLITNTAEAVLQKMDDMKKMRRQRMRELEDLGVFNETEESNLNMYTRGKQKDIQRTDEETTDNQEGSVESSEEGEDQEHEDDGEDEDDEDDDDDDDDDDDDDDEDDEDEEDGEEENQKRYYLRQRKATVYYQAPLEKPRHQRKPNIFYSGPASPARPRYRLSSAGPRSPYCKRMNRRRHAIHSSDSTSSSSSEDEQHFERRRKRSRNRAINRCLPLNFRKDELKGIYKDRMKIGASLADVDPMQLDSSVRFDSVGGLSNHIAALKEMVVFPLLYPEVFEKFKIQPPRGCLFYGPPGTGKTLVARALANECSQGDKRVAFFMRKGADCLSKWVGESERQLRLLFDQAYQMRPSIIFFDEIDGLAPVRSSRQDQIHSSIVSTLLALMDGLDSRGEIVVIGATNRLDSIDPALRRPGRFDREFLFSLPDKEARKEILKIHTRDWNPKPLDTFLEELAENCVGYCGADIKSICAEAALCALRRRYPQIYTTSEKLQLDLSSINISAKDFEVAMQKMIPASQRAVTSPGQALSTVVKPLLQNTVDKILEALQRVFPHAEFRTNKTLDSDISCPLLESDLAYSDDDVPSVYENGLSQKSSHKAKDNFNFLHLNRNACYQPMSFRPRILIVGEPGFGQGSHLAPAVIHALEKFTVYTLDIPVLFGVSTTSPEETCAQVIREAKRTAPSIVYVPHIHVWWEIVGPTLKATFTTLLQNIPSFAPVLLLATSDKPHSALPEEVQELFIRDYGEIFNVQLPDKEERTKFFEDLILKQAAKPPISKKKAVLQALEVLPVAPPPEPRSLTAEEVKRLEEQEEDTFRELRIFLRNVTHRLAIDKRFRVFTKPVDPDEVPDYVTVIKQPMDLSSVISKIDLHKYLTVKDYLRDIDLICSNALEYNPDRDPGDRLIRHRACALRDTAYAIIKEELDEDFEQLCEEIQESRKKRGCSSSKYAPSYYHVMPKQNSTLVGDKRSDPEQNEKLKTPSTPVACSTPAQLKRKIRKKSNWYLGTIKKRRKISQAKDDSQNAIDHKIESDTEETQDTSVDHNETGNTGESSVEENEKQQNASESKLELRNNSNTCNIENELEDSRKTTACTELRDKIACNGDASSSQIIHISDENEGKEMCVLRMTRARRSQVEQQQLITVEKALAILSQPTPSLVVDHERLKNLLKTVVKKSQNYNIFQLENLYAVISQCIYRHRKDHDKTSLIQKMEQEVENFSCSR
How it was run: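 Recombinant ATAD2 bromodomain and BET ligand read by TR-FRET. Compounds diluted in DMSO, then 20-fold in 5% DMSO in reaction buffer; 2 µl added per 20 µl reaction. Incubated 180 min, then acceptor/donor fluorescence ratio read. Each concentration run in duplicate.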

In the case of `CC1=C(C#N)c2nc(N)c(C#N)c(C)c2/C1=C\c1ccc(-c2cc(C(=O)O)ccc2Cl)o1`, the Activity (MDA-MB-231 [1]) is reported as “Active”, the Activity (MDA-MB-231 [2]) is reported as 10.01% and the Activity (MDA-MB-231 [3]) is reported as 1.55%. The Activity (MDA-MB-231 [4]) was “Active”, the Activity (MDA-MB-231 [5]) was 7.76% and the Activity (MDA-MB-231 [6]) was “Active”. The Activity (MDA-MB-231 [7]) was 3.67%, the Activity (MDA-MB-231 [8]) was “Active” and the Activity (MDA-MB-231 [9]) was “Dose-Dependent Effect”. For the same compound, the viability at 5 µM (MDA-MB-231 [10]) was 60.1%, the Activity (MDA-MB-231 [11]) was “Active” and the Activity (MDA-MB-231 [12]) was “Active”. The Activity (MDA-MB-231 [13]) was “Active”, the Activity (MDA-MB-231 [14]) was 3.92% and the Activity (MDA-MB-231 [15]) was 5.24%. For the same compound, the Activity (MDA-MB-231 [16]) was “Active”, the viability at 2.5 µM (MDA-MB-231 [17]) was 84.7% and the Activity (MDA-MB-231 [18]) was “Active”. The Activity (MDA-MB-231 [19]) was 5.98%, the inhibition (MDA-MB-231 [20]) was “Active” and the Activity (MDA-MB-231 [21]) was 23.86%. For the same compound, the Activity (MDA-MB-231 [22]) was “Active”, the Activity (MDA-MB-231 [23]) was “Dose-Dependent Effect” and the Activity (MDA-MB-231 [24]) was “Active”. The Activity (MDA-MB-231 [25]) was 2.89%, the Activity (MDA-MB-231 [26]) was “Active” and the Activity (MDA-MB-231 [27]) was “Active”. For the same compound, the Activity (MDA-MB-231 [28]) was “Active” and the Activity (MDA-MB-231 [29]) was “Active”.
For `COc1cc(Cl)c(C(=O)N[C@H](CN[C@H]2CC[C@@H](N)CC2)Cc2ccc(C#N)cc2)cc1-c1ccc(CN[C@H](C)c2ccc(C)cc2)o1`, the IC50 [30] was 242 nM.

Reference: ChEMBL document CHEMBL5712913, “Discovery of novel ATAD2 bromodomain inhibitors that trigger apoptosis and autophagy in breast cells by structure-based virtual screening” (J Enzyme Inhib Med Chem, 2020)
